Test results as given in ChEMBL document CHEMBL3272072 (J Med Chem, 1976).
Calls of active or inactive are those of the source. No cut-off for these calls is given here.

What was measured:
[1] = system: Canis familiaris; assay: Decrease in systemic arterial blood pressure in dog at >5 ng/kg, iv measured for 2 to 20 mins after drug dosage; format: functional, organism-based; settings: Canis lupus familiaris; Artery
[2] = molecular target: Substance-P receptor (Cavia porcellus) (UniProt P30547); assay: Agonist activity at NK1 receptor in guinea pig ileum assessed as increase in muscle tone; format: tissue-based
Substance-P receptor (Cavia porcellus), sequence (P30547 whole entry): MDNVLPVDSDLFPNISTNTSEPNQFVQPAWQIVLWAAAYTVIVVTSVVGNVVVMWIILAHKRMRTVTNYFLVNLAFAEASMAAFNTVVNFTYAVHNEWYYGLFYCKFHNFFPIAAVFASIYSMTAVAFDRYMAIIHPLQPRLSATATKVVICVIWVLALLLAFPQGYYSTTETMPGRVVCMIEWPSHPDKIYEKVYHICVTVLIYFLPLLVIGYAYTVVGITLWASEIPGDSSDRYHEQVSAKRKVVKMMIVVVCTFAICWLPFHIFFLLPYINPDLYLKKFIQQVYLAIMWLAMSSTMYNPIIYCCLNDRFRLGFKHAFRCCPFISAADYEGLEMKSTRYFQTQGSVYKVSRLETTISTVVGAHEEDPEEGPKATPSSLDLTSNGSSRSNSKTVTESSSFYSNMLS
How it was run: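 Guinea pig ileum segment suspended in a 3-ml bath of oxygenated Tyrode's solution at 38°, with contractile response recorded.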

[3] = molecular target: Substance-P receptor (Rattus norvegicus) (UniProt P14600); assay: Antagonist activity at NK1 receptor in Sprague-Dawley rat pituitary gland assessed as inhibition of LH release by radioimmunoassay in presence of LH-RH
Substance-P receptor (Rattus norvegicus), sequence (P14600 whole entry): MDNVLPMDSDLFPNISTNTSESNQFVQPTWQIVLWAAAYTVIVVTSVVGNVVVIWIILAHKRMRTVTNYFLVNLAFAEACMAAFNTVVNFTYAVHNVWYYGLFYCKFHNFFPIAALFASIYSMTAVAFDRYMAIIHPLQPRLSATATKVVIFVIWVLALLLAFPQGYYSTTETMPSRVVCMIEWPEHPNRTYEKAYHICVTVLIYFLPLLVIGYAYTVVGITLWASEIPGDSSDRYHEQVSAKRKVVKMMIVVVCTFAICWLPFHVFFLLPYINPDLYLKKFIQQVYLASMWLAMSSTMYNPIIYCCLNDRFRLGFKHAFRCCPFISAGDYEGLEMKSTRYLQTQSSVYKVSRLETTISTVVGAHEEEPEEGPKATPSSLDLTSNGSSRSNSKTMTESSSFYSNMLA
How it was run: (§1)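 Anterior pituitaries from 20-day-old female Sprague-Dawley rats, two per 1 ml lactated Ringer's, incubated 6 hr at 37° with shaking. Medium was replaced hourly and assayed by RIA for LH, FSH, GH, PRL and TSH. Peptide was added after two preincubation periods (I3–I6), with LH-RH at I5 and I6. Agonism was read from I3/I4 release and antagonism from I5/I6. Values are in ng of NIH reference standards.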

[4] = molecular target: Substance-P receptor (Rattus norvegicus) (UniProt P14600); assay: Antagonist activity at NK1 receptor in Sprague-Dawley rat pituitary gland assessed as inhibition of FSH release by radioimmunoassay in presence of LH-RH; how it was run: as §1
[5] = system: Pituitary gland; assay: Effect on growth hormone release in Sprague-Dawley rat pituitary gland at 100 ug/ml by radioimmunoassay; format: functional, tissue-based; how it was run: as §1
[6] = system: Pituitary gland; assay: Effect on prolactin release in Sprague-Dawley rat pituitary gland at 100 ug/ml by radioimmunoassay; format: functional, tissue-based; how it was run: as §1
[7] = system: Pituitary gland; assay: Effect on thyrotropin hormone release in Sprague-Dawley rat pituitary gland at 100 ug/ml by radioimmunoassay; format: functional, tissue-based; how it was run: as §1
[8] = Retardation factor of the compound using EtOAc-Pyr-HOAc-H2O at ratio of 5:5:1:3 as solvent system by thin layer chromatography; format: physicochemical
[9] = Retardation factor of the compound using CHCl3-MeOH-concentrated NH4OH at ratio of 60:45:20 as solvent system by thin layer chromatography; format: physicochemical
[10] = Retardation factor of the compound using EtOH-H2O at ratio of 7:3 as solvent system by thin layer chromatography; format: physicochemical
[11] = Retardation factor of the compound using n-BuOH-HOAc-EtOAc-H2O at ratio of 1:1:1:1 as solvent system by thin layer chromatography; format: physicochemical
[12] = Retardation factor of the compound using n-PrOH-1N HOAc at ratio of 2:1 as solvent system by thin layer chromatography; format: physicochemical
[13] = system: Canis familiaris; assay: Decrease in systemic arterial blood pressure in dog at 10 ng/kg, iv measured for 2 to 20 mins after drug dosage (reference value: 140 mmHg); format: functional, Canis lupus familiaris, Artery
[14] = molecular target: Substance-P receptor (Rattus norvegicus) (UniProt P14600); assay: Agonist activity at NK1 receptor in Sprague-Dawley rat pituitary gland assessed as change in LH release at 1000 ng/ml by radioimmunoassay (reference value: -11 +/- 27 ng/ml)
[15] = molecular target: Substance-P receptor (Rattus norvegicus) (UniProt P14600); assay: Agonist activity at NK1 receptor in Sprague-Dawley rat pituitary gland assessed as change in LH release at 10000 ng/ml by radioimmunoassay (reference value: -11 +/- 27 ng/ml)
[16] = molecular target: Substance-P receptor (Rattus norvegicus) (UniProt P14600); assay: Agonist activity at NK1 receptor in Sprague-Dawley rat pituitary gland assessed as change in LH release at 100000 ng/ml by radioimmunoassay (reference value: -11 +/- 27 ng/ml)
[17] = molecular target: Substance-P receptor (Rattus norvegicus) (UniProt P14600); assay: Agonist activity at NK1 receptor in Sprague-Dawley rat pituitary gland assessed as change in FSH release at 1000 ng/ml by radioimmunoassay (reference value: 613 +/- 203 ng/ml)
[18] = molecular target: Substance-P receptor (Rattus norvegicus) (UniProt P14600); assay: Agonist activity at NK1 receptor in Sprague-Dawley rat pituitary gland assessed as change in FSH release at 10000 ng/ml by radioimmunoassay (reference value: 613 +/- 203 ng/ml)
[19] = molecular target: Substance-P receptor (Rattus norvegicus) (UniProt P14600); assay: Agonist activity at NK1 receptor in Sprague-Dawley rat pituitary gland assessed as change in FSH release at 100000 ng/ml by radioimmunoassay (reference value: 613 +/- 203 ng/ml)

Activity [2]: Active
inhibition [3]: inactive
inhibition [4]: inactive
Rf [8]: 0.9
Rf [9]: 0.13
Rf [10]: 0
Rf [11]: 0.09
Rf [12]: 0.05
Activity [14]: -13 ng/mL
Activity [15]: 11 ng/mL
Activity [16]: 68 ng/mL
Activity [17]: 666 ng/mL
Activity [18]: 586 ng/mL
Activity [19]: 1330 ng/mL
SMILES: CSCC[C@H](NC(=O)[C@H](CC(C)C)NC(=O)CNC(=O)[C@H](Cc1ccc(O)cc1)NC(=O)[C@H](Cc1ccccc1)NC(=O)[C@H](CCC(N)=O)NC(=O)[C@H](CCC(N)=O)NC(=O)[C@@H]1CCCN1C(=O)[C@H](CCCCN)NC(=O)[C@@H]1CCCN1C(=O)[C@@H](N)CCCNC(=N)N)C(N)=O
inhibition [1]: Active
Activity [5]: inactive
Activity [6]: inactive
Activity [7]: inactive
Activity [13]: 110 mmHg
